Only some compounds are listed: those with a hit (about 1.9% of all), similar ones and a draw of the others.
MT1-MMP act inh – MT1-MMP (human) activation inhibition; 0.061% of 360,000 active; AID 651647; P50281; HT1080 RFP-PRO-GFP cells, GFP/RFP ratio fluorescence, overnight; percent of plate control window, DMSO zero; GFP/RFP ratio change, % at 20 µM;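 active means GFP/RFP ratio change of at least 30% with cell ATP level not reduced by more than half and red fluorescence within 50% of control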
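Compound: 20 µM single dose, 1% DMSO / System: HT1080 RFP-PRO-GFP cells / Controls: DMSO and RFP-L50D-GFP cell wells / Read-out basis: GFP/RFP fluorescence ratio / Schedule: overnight compound exposure at 37 °C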
NR2E3 ag-1 – activates human NR2E3 receptor; Q9Y5X4; CHO-S Gal4-NCOR/VP16-NR2E3 two-hybrid, luciferase; inhibition of corepressor binding, % at 3.98 µM; 0.35% of 360,000 active; AID 602229;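 active means inhibition above the mean of all tested compounds plus 3 SD, cut at about 70% in these data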;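 further: higher means lower luciferase signal from less NR2E3 corepressor binding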
Rev-erbA mod – modulators of human Rev-erb alpha DNA binding; P20393; Rev-erbα–FITC-DNA binding, fluorescence polarization, 90 min; activity, % at 10 µM; 0.79% of 370,000 active;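 active means activity above about 14%, limit read from the data; passing the limit was not always enough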
Target sequence (P20393 whole entry, looked up): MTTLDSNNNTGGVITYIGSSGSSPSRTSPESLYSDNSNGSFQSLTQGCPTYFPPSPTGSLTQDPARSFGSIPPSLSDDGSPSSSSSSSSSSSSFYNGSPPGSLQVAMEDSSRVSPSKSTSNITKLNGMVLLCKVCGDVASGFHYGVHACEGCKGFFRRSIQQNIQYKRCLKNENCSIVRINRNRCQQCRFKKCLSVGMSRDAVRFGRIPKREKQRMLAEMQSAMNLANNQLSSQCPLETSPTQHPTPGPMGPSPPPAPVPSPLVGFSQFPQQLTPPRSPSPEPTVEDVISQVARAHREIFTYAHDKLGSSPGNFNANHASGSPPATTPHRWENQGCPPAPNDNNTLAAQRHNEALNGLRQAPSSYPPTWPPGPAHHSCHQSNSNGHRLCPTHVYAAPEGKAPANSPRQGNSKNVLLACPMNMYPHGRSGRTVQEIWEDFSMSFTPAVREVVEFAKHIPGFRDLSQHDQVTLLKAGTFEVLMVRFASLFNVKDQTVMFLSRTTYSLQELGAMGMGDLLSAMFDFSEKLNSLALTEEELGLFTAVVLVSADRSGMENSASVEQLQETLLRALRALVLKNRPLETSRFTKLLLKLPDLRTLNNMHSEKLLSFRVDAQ
PG9 binder – PG9 antibody binding by small molecule. TR-FRET gp120-PG9 antibody binding. inhibition, % at 6.7 µM. 0.43% of 360,000 active; in the data active means inhibition above about 8.5%
NR2E3 ag-2 – agonists of human nuclear receptor NR2E3; 0.12% of 320,000 active; GST-NR2E3/biotin-RetCOR TR-FRET, 1536-well; Q9Y5X4; inhibition of corepressor binding, % at 4.78 µM;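 active means percent inhibition above the cutoff of mean plus 3 SD of all tested compounds, set per screening campaign, cut at about 20% in these data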
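Material: NR2E3–RetCOR corepressor complex | Quantity: 1.35 nM GST-tagged NR2E3 final | Schedule: 5 h at 4 °C | Replication: Singlicate compound wells | Reagent: RetCOR corepressor, biotinylated, 7 nM | Controls: Biotin wells as high control, 0.6% DMSO wells as low control | Signal: TR-FRET, Eu(K)-anti-GST donor, streptavidin-D2 acceptor, ex 340, em 617/671 nm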
SKN-1 block – inhibitors of C. elegans SKN-1. C. elegans VP596 Pgst-4::GFP/RFP ratio, acrylamide-induced, 24 h. inhibition, % at 21.8 µM. 0.49% of 360,000 active;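 active means interference check ratio from 0.5 to 1.5 plus GFP to RFP signal ratio inhibition reaching or exceeding a fixed threshold, cut at about 30% in these data, passing the limit was not always enough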
NR2E3 agonist cf – confirmation of human NR2E3 nuclear receptor agonists; shares compounds with NR2E3 ag-2; cell-free NR2E3 corepressor release, TR-FRET, 5 h; activation (reported as inhibition), % at 3.98 µM; 39% of 360 active; AID 2379; in the data active means activation above about 20%
PPARg-NCOR2 ag – PPARg-NCOR2 interaction agonism, NR2E3 counter-screen; TR-FRET PPARg-NCOR2 coregulator interaction, biochemical; shares compounds with NR2E3 ag-2; 45% of 360 active; inhibition, % at 3.98 µM; AID 504787; in the data active means inhibition above about 20%
Numbers stand for hits; 0 = inactive; - = not tested or not shown.

SMILES	MT1-MMP act inh	NR2E3 ag-1	Rev-erbA mod	PG9 binder	NR2E3 ag-2	SKN-1 block	others
C[C@H]1[C@H](OC(=O)CCC(=O)NCc2ccc(C(=O)O)cc2)O[C@@H]2O[C@@]3(C)CC[C@H]4[C@H](C)CC[C@@H]1C24OO3	0	93	-	-	0	0
CN1C(=O)/C(=C\c2ccc(Br)s2)C(=O)NC1=S	-	0	0	0	0	37
C[N+]1(C)C2CC(OC(=O)[C@@H](CO)c3ccccc3)CC1C1OC12 (stereo partly drawn)	-	-	0	-	-	-
Cc1cccc(N2C(=O)NC(=O)/C(=C/c3cc4c(cc3[N+](=O)[O-])OCO4)C2=O)c1	0	0	0	0	0	0
CN1C(=O)C(=Cc2sc(=O)n(-c3ccccc3)c2N2CCCCC2)C(=O)N(C)C1=O	0	0	0	0	-	38
Cc1cccc(N2C(=O)NC(=O)/C(=C\c3ccc4c(c3)CCCN4Cc3ccccc3)C2=O)c1	0	0	0	0	0	40
O=c1[nH]c2ccccc2n1C1CCN(C(c2ccccc2)c2nnnn2-c2ccc3c(c2)OCCO3)CC1 (stereo not drawn)	0	0	0	0	-	0
C[N+]12CCC(CC1)C(OC(=O)C(O)(c1ccccc1)c1ccccc1)C2 (stereo not drawn)	0	0	0	0	0	0
O=[N+]([O-])C(Br)(CO)CO	-	-	0	-	-	-
O=C1C=C(N2CC2)c2ccccc2C1=O	0	0	0	0	-	37
COc1ccccc1N1CCN(Cc2ccc(F)cc2)CC1	0	0	0	0	0	0
CCCCN1C(=O)/C(=C/c2ccc(N(C)C)cc2)C(=O)N(Cc2ccco2)C1=O	0	0	0	0	0	40
Cc1ccccc1N1C(=O)NC(=O)/C(=C/c2ccc(N3CCOCC3)o2)C1=O	0	0	0	0	0	0
COc1ccc(-n2c(/C=C3\C(=O)Nc4ccccc43)nc3ccccc3c2=O)cc1	0	0	0	0	0	0
Cc1ccccc1-n1c(CF)nc2ccc(N)cc2c1=O	-	-	0	-	-	-
COc1cc(N2CCOCC2)ccc1/C=C1\C(=O)NC(=O)N(C2CCCCC2)C1=O	0	0	0	0	0	50
Cc1ccc(-n2c(O)c(C=Nc3ccc(S(=O)(=O)N(C)C)cc3)c(=O)[nH]c2=O)cc1	0	0	0	0	0	34
C=CCn1c(C)c(C=C2C(=O)NC(=O)NC2=O)c2ccccc21	0	0	0	0	0	40
COc1ccc(CN2CCCC(C(=O)c3cccc(Cl)c3)C2)cc1 (stereo not drawn)	0	0	0	0	0	43
CC12CCC(C(Br)C1=O)C2(C)C (stereo not drawn)	-	-	0	-	-	-
O1[As]2O[As]3O[As]1O[As](O2)O3	-	-	0	-	-	-
CN1C(=O)C(=Cc2cc([N+](=O)[O-])ccc2N2CCCCC2)C(=O)N(C)C1=O	0	0	0	0	0	0
Cc1cc(N(CCCl)CCCl)ccc1C=Cc1ccncn1	0	0	0	0	-	42
CCCCn1c(NC(=O)c2ccc(Br)o2)c(C(=O)OCC)c2nc3ccccc3nc21	0	0	0	0	30	0
OCC(O)[C@H]1O[C@@H]2O[C@H](C(Cl)(Cl)Cl)O[C@@H]2[C@H]1O (stereo partly drawn)	-	-	0	-	-	-
SMILES	MT1-MMP act inh	NR2E3 ag-1	Rev-erbA mod	PG9 binder	NR2E3 ag-2	SKN-1 block	others
COc1ccc(CN2CCN(c3ccccc3F)CC2)cc1O	0	0	0	0	0	46
O=c1c2ccccc2[nH]c(=S)n1-c1ccc(Br)cc1	0	0	0	0	36	0	NR2E3 agonist cf=0;PPARg-NCOR2 ag=0
CCN(CC)c1ccc(/C=C2\C(=O)NC(=O)N(Cc3ccco3)C2=O)cc1	0	0	0	0	0	48
CN1C[C@H](C(=O)N[C@]2(C)C[C@@]3(O)C4CCCN4C(=O)[C@H](Cc4ccccc4)N3C2=O)C=C2c3cccc4[nH]cc(c34)C[C@H]21 (stereo partly drawn)	-	-	0	-	-	-
C#C[C@]1(O)C=C[C@H]2[C@@H]3CCC4=CC(=O)CC[C@@H]4[C@H]3CC[C@@]21CC	-	-	0	-	-	-
C=C(C)[C@@]12OC3(c4ccccc4)O[C@@H]1C1[C@@H]4O[C@]4(CO)[C@@H](O)[C@]4(O)C(=O)C(C)=C[C@H]4[C@@]1(O3)[C@H](C)[C@H]2OC(=O)/C=C/C=C/c1ccccc1 (stereo partly drawn)	0	0	-	-	0	70
CC(C)(C)NC(=O)CN1C(=O)[C@@H](Cc2c[nH]c3ccccc23)N=C(c2ccccc2)c2ccccc21	-	-	0	-	-	-
CNC(=O)Oc1cccc(-c2cn3cc(OC(=O)NC)ccc3n2)c1	-	0	0	0	0	50
Oc1cc(Cl)c(Cl)cc1Cl	-	-	0	0	-	-
O=C(O)C(Br)Br	-	-	0	0	-	-
Cn1sc(Cl)cc1=O	-	-	0	-	-	-
C=CCN1C(=O)C2(C(C(=O)OCC)=C(N)Oc3ccccc32)C2=C1CCCC2=O (stereo not drawn)	0	0	0	0	0	37
Cc1ccccc1N1C(=O)NC(=O)/C(=C\c2cc(Br)c(N3CCOCC3)o2)C1=O	0	0	0	0	0	38
COc1cc(C2c3cc4c(cc3CC3COC(=O)C32)OCO4)cc(OC)c1O (stereo not drawn)	0	0	0	0	-	0
Oc1ccc(/C=N/NP(=S)(c2ccccc2)c2ccccc2)cc1	0	0	0	0	0	38
OCC[n+]1c2ccccc2nc2ccc(N3CCOCC3)cc21	0	0	0	0	0	38
Oc1ccc2c3c1O[C@@H]1[C@@H](O)CC[C@@]4(O)[C@@H](C2)N(CC2CCC2)CC[C@]314	-	-	0	-	-	-

High-throughput results deposited in PubChem by several laboratories.
